One may read the Kd as the concentration at which binding is half-saturated. In general, Inhibition refers to the relative decrease from the control value, in per cent.

Results on twelve compounds are retold here after ChEMBL document CHEMBL1124688, “9,11-Epoxy-9-homo-14-thiaprost-5-enoic acid derivatives: potent thromboxane A2 antagonists” (J Med Chem, 1989).

Experiment [1] deals with Cavia porcellus. Kind of experiment: Inhibition of arachidonic acid-induced response in guinea pigs by 1 mg/kg of intravenously administered compound. Also noted: scale not given: the % may be the effect or the level left. It is filed as functional. The note with it: route intravenous. A digest of the protocol:
(§1)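 Anesthetized guinea pigs were challenged with arachidonic acid, and lung mechanics (lung resistance, dynamic compliance) and mean arterial blood pressure were recorded. Compounds were given as a 1.0 mg/kg rapid iv infusion, with n = 5 versus vehicle. Inhibition above 100% denotes reversal of the blood-pressure response.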

For experiment [2], the species on record is Homo sapiens. As to the kind of experiment: In vitro evaluation for arachidonic acid induced platelet aggregation of human platelet-rich plasma. The note with it: read-out: I50. It is filed as functional. The procedure, abridged:
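Human platelet-rich plasma was aggregated with arachidonic acid (800 μM). An ADP (20 μM)-induced aggregation run served as a counter-screen.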

Experiment [3] addresses T1, Thromboxane A2 receptor (Homo sapiens, UniProt P21731).
T1 sequence (P21731 whole entry): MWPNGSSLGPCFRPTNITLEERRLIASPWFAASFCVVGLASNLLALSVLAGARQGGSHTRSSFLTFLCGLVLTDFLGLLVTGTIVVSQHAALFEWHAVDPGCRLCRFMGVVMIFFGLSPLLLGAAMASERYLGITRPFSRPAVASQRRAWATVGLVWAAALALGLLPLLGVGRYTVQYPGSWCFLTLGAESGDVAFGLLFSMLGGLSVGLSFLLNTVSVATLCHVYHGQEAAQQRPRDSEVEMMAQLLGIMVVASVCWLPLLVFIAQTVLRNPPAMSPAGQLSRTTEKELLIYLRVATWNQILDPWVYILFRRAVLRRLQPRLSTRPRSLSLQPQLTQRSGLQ
Kind of experiment: Inhibition of specific binding of HSQ(5,6-di-3H-SQ 29,548) in washed platelets. Also noted: species or system Cavia porcellus.

In experiment [4] the test system is Cavia porcellus. As to the kind of experiment: Change in mean arterial blood pressure(MABP) in guinea pigs by 1 mg/kg of intravenously administered compound; activity MABP. It is filed as functional, Artery. Conditions: route intravenous. A digest of the protocol:
as §1

Experiment [5] concerns Cavia porcellus. As to the kind of experiment: Change in mean arterial blood pressure(MABP) in guinea pigs by 1 mg/kg of intravenously administered compound. It is filed as functional, Artery. Conditions: route intravenous. The procedure, abridged:
as §1

Experiment [6] is filed under the species Rattus norvegicus. Kind of experiment: maximal contraction of rat stomach strip by 3 x 10e -7M serotonin. Type of experiment: functional.
The species entered for experiment [7] is Rattus norvegicus. Kind of experiment: Concentration required to elicit 50% of the maximal contraction of rat stomach strip. It is filed as functional. A digest of the protocol:
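Rat stomach strip contraction was measured as the concentration giving 50% of the maximal contraction produced by 3×10^-7 M serotonin.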

The species entered for experiment [8] is Cavia porcellus. As to the kind of experiment: Duration of action of compound for inhibition of arachidonic acid-induced response in guinea pigs. It is filed as functional.
For experiment [9], the species on record is Cavia porcellus. Kind of experiment: In vitro evaluation for antagonist activity against the contraction-induced by histamine (1 ug/mL). Conditions: read-out: I50. Type of experiment: functional. The procedure, abridged:
(§2)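 Guinea pig trachea spirals were contracted by either 9,11-azo-PGH2 (a stable PGH2/TxA2 mimetic) or histamine, and compounds were tested for blockade of these contractions.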

For experiment [10], the species on record is Cavia porcellus. As to the kind of experiment: Duration of action of compound for Inhibition of arachidonic acid-induced response in guinea pigs. It is filed as functional.
The subject of experiment [11] is Cavia porcellus. As to the kind of experiment: Change in mean arterial blood pressure in guinea pigs by 1 mg/kg of intravenously administered compound. Type of experiment: functional, Artery. The note with it: route intravenous. The procedure, abridged:
as §1

For experiment [12], the species on record is Cavia porcellus. As to the kind of experiment: In vitro evaluation for antagonist activity against the contraction-induced by 9,11-azo-PGH2 (0.1 ug/mL). Conditions: read-out: I50. Type of experiment: functional. The procedure, abridged:
as §2

For experiment [13], the species on record is Homo sapiens. Kind of experiment: Percentage stimulation on the synthesis of PGE-2 was at a dose of 3.1 uM. Type of experiment: functional. The procedure, abridged:
(§3)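 Arachidonic acid metabolism was measured in a lysed platelet preparation. Thromboxane synthesis (as TxB2) and PGE2 production were determined at each listed test concentration.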

The species named for experiment [14] is Homo sapiens. Kind of experiment: Percentage stimulation on the synthesis of PGE-2 was at a dose of 100 uM. Type of experiment: functional. A digest of the protocol: as §3
Experiment [15] is filed under the species Homo sapiens. Kind of experiment: Percentage stimulation on the synthesis of PGE-2 was at a dose of 31 uM. Type of experiment: functional. The procedure, abridged: as §3
The species entered for experiment [16] is Homo sapiens. Kind of experiment: Percent inhibition on the synthesis of thromboxane B2 at a dose of 10 uM. It is filed as functional. A digest of the protocol:
as §3

The species named for experiment [17] is Homo sapiens. As to the kind of experiment: Percentage stimulation on the synthesis of PGE-2 at a dose of 1.0 uM. Type of experiment: functional. The procedure, abridged:
as §3

For experiment [18], the target named is T1, Thromboxane A2 receptor. Kind of experiment: Compound was evaluated for inhibition of specific binding of HSQ (5,6-di-3H-SQ 29,548) in washed platelets. Details: species or system Cavia porcellus.
The species named for experiment [19] is Homo sapiens. Kind of experiment: Percent inhibition on the synthesis of thromboxane B2 at a dose of 31 uM. Type of experiment: functional. The procedure, abridged:
as §3

The species entered for experiment [20] is Homo sapiens. Kind of experiment: Percentage stimulation on the synthesis of PGE-2 was at a dose of 10 uM. It is filed as functional. The procedure, abridged: as §3
For experiment [21], the species on record is Homo sapiens. Kind of experiment: Percent inhibition on the synthesis of thromboxane B2 at a dose of 1.0 uM. Type of experiment: functional. A digest of the protocol:
as §3

For experiment [22], the species on record is Homo sapiens. Kind of experiment: Percent inhibition on the synthesis of thromboxane B2 at a dose of 3.1 uM. It is filed as functional. A digest of the protocol: as §3
The species entered for experiment [23] is Homo sapiens. As to the kind of experiment: Percent inhibition on the synthesis of thromboxane B2 at a dose of 100 uM. It is filed as functional. The procedure, abridged:
as §3

Values joined by “and” are separate entries in the source; they are usually repeats but may differ in a detail not shown here. Equal values may be shown once. Where only a bound is given, the exact number is not on record here.

On to `CCCSCC1C2CCC(O2)C1C/C=C\CCCC(=O)O` (stereo unspecified), for which the Activity in the experiment with Cavia porcellus [1] is 131% and 97%; with Cavia porcellus [4], 50%. Also, the IC50 in the experiment filed under Homo sapiens [2] worked out at 700 nM. The compound also showed a Kd on Thromboxane A2 receptor [3] of 97 nM. The compound also yielded an Agonist activity with Cavia porcellus [5] of 50%.
The compound `CCCCCCSC[C@H]1C2CC[C@@H](O2)[C@H]1C/C=C\CCCC(=O)O` (single isomer, unassigned; (+)) registered a Contraction in the experiment listed under Rattus norvegicus [6] of 6%.
As for `CCCCCC[S+]([O-])CC1C2CCC(O2)C1C/C=C\CCCC(=O)O` (stereo unspecified), the Contraction in the experiment listed under Rattus norvegicus [6] amounted to 9%. Further, the A50 in the experiment listed under Rattus norvegicus [7] is 21 µM.
Turning to `O=C(O)CCC/C=C\CC1C2CCC(O2)C1CSCCOc1ccccc1` (stereo unspecified), the A50 in the experiment filed under Rattus norvegicus [7] was 0.1 µM.
Turning to `CCCCSCC1C2CCC(O2)C1C/C=C\CCCC(=O)O` (stereo unspecified), in the experiment on Cavia porcellus [1], the Activity was 136% and 180%. Further, the Duration in the experiment listed under Cavia porcellus [8] is listed as less than 60 min. In addition, the Agonist activity in the experiment with Cavia porcellus [5] (1 mg/kg) was 58% and 98%.
For the compound `CCC/C=C\CSCC1C2CCC(O2)C1C/C=C\CCCC(=O)O` (stereo unspecified), the IC50 was greater than 100000 nM in the experiment filed under Cavia porcellus [9] and 1600 nM in the experiment filed under Cavia porcellus [12]. Moreover, the Duration in the experiment filed under Cavia porcellus [10] is recorded as less than 60 min. Also, the “Activity MABP” value with Cavia porcellus [11] is 98% and 194%. In addition, the A50 in the experiment filed under Rattus norvegicus [7] stood at 4.3 µM.
`O=C(O)CCC/C=C\CC1C2CCC(O2)C1CSCCCc1ccccc1` (stereo unspecified) returned an A50 in the experiment listed under Rattus norvegicus [7] of 0.2 µM.
As for `CCC/C=C(\C)CSCC1C2CCC(O2)C1CC=CCCCC(=O)O` (stereo unspecified), the values for the IC50 in the experiment filed under Cavia porcellus [9] and in the experiment filed under Cavia porcellus [12] were greater than 100000 nM and 1600 nM, respectively. The A50 in the experiment filed under Rattus norvegicus [7] is 46 µM.
In the experiment filed under Cavia porcellus [8], `CCCCCC(C)SCC1C2CCC(O2)C1C/C=C\CCCC(=O)O` (stereo unspecified) came in with a Duration of 0 min.
For `CCCCCCSC[C@H]1C2CCC(O2)[C@H]1C/C=C\CCCC(=O)O` (stereo partly specified), in the experiment filed under Rattus norvegicus [7], the A50 worked out at 39 µM.
In the case of `CCCCCCSC[C@H]1C2CC[C@@H](O2)[C@H]1C/C=C\CCCC(=O)O` (single isomer, unassigned; (-)), the results for the IC50 in the experiment listed under Cavia porcellus [9], in the experiment filed under Homo sapiens [2] and in the experiment filed under Cavia porcellus [12] were greater than 100000 nM, 1000 nM and 500 nM, respectively. For the same compound, in the experiment filed under Cavia porcellus [10], the Duration is given as less than 60 min. In addition, the Stimulation in the experiment listed under Homo sapiens [13] was determined as 137%; in the experiment filed under Homo sapiens [14], 556%; in the experiment filed under Homo sapiens [15], 404%; in the experiment listed under Homo sapiens [17] it was 174%; in the experiment filed under Homo sapiens [20], 230%. For the same compound, the “Activity MABP” value with Cavia porcellus [11] was 107% and 153%. Besides, the Inhibition in the experiment filed under Homo sapiens [16] stood at 17%; in the experiment listed under Homo sapiens [19], 29%; in the experiment listed under Homo sapiens [21], 7%; in the experiment listed under Homo sapiens [22], 3%; in the experiment filed under Homo sapiens [23] it was 69%. In the experiment listed under Rattus norvegicus [7], the A50 worked out at 25 µM. The Kd on Thromboxane A2 receptor [18] came to 1.6 nM.
In the experiment filed under Rattus norvegicus [7], `O=C(O)CCC/C=C\CC1C2CCC(O2)C1CSc1ccccc1` (stereo unspecified) came in with an A50 of 0.8 µM.
